A value given as a limit tells only on which side of the number the result lay.

As usually defined, the IC50 is the concentration needed to halve the response being measured. Low values mean inhibition by little substance, high ones a need for much substance.

One experiment addresses Mouse Smo Wild-type (Mus musculus, UniProt P56726). It is filed as cell-based. A digest of the protocol:
(§1)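 C3H10T1/2 cells transiently co-transfected with HA-tagged mouse Smo (wild-type or point mutant, in pcDNA3.1), a Gli-luciferase reporter and TK-driven renilla luciferase. Serial dilutions of test compound (0.001 to 10 μM final) added 24 h post-transfection. Firefly and renilla luciferase read by dual-luciferase assay after a further 24 h. Percent inhibition calculated relative to DMSO control.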

The next experiment concerns the target Mouse Smo D388N (Mus musculus, UniProt P56726, D388N). It is filed as cell-based. A digest of the protocol: as §1
The test system of experiment [1] is Ptch+/−Hic+/− medulloblastoma tumors. The experiment in a line: Ptch+/−Hic+/− medulloblastoma allograft efficacy study in nude mice. It is filed as in vivo, mouse.
A further experiment deals with human Smo (Homo sapiens, UniProt Q99835). In words: Smo Agonist 1.5 displacement assay, human Smo. The format is binding.
human Smo, sequence (Q99835 28-787): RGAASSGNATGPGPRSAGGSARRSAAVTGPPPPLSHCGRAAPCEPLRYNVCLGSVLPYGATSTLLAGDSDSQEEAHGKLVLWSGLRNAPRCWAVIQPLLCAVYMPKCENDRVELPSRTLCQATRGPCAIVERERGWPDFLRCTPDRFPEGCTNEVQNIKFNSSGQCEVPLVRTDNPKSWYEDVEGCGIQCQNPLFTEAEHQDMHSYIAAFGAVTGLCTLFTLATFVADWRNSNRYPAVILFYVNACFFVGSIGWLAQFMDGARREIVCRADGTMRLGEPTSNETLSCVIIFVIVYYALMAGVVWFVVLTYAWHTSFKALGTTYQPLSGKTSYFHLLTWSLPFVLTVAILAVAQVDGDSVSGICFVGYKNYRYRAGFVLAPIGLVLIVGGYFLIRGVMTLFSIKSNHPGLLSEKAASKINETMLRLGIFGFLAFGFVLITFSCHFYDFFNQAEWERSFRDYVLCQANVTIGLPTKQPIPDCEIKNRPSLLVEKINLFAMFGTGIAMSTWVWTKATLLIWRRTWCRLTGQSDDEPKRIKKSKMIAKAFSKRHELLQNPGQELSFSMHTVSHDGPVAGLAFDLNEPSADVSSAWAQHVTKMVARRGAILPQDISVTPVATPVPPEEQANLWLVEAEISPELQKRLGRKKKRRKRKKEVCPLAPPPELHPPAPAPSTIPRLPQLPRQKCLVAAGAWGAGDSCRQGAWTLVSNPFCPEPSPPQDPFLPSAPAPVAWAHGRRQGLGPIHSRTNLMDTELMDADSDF
Experiment [2] concerns Ptch+/−p53−/− medulloblastoma tumors. In words: Ptch+/−p53−/− medulloblastoma allograft efficacy study in nude mice. It is filed as in vivo, mouse.
The target in another experiment is Mouse Smo S391N (Mus musculus, UniProt P56726, S391N). The format is cell-based. A digest of the protocol:
as §1

The next experiment relates to Gli1 mRNA. In words: Gli1 mRNA in Ptch+/−p53−/− medulloblastoma allografts in nude mice. The settings on record: oral, 20 mg/kg/day qd. The format is in vivo, mouse.
A further experiment deals with Mouse Smo L225R (Mus musculus, UniProt P56726, L225R). It is filed as cell-based. A digest of the protocol:
as §1

For another experiment, the target named is mouse Smo (Mus musculus, UniProt P56726). The experiment in a line: Smo Agonist 1.5 displacement assay, mouse Smo. It is filed as binding.
mouse Smo, sequence (P56726 33-793): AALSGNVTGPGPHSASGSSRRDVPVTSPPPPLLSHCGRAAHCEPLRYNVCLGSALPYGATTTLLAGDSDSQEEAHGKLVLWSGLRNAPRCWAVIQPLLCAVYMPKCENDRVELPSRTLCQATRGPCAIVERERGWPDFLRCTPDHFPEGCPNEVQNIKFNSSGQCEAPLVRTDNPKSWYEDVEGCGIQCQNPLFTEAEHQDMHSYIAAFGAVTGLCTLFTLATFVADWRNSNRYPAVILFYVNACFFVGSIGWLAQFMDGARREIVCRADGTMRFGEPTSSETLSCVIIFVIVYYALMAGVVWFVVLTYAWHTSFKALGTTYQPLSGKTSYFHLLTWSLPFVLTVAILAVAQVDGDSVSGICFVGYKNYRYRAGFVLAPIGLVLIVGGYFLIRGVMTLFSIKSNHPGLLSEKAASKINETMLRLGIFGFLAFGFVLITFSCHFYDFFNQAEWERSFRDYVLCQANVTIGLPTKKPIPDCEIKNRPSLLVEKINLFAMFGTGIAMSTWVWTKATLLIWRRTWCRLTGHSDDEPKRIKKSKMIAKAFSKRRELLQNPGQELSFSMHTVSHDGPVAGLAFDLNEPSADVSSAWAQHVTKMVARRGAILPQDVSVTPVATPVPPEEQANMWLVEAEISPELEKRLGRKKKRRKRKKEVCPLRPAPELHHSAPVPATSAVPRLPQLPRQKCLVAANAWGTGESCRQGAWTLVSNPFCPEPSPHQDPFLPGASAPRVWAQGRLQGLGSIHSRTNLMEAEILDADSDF
The next experiment addresses Mouse Smo G457S (Mus musculus, UniProt P56726, G457S). The format is cell-based. A digest of the protocol:
as §1

Another experiment concerns the target Mouse Smo N223D (Mus musculus, UniProt P56726, N223D). The format is cell-based. A digest of the protocol: as §1
The test system of experiment [3] is Gli1, Ptch1, Ptch2 and CyclinD1 mRNA. The experiment in a line: Hh target gene mRNA in Ptch+/−Hic1+/− medulloblastoma allografts in nude mice. The format is in vivo, mouse. The settings on record: Ptch+/−Hic1+/− allograft, oral, initial treatment.
The subject of the next experiment is resistant tumor cells. In words: Ex-vivo medulloblastoma proliferation assay. It is filed as cell-based, mouse. To be noted: cells freshly isolated from resistant tumors.

Mouse Smo G457S, sequence (P56726 33-793 G457S): as the sequence (P56726 33-793) above, with G425S counted along it
Mouse Smo L225R, sequence (P56726 33-793 L225R): as the sequence (P56726 33-793) above, with L193R counted along it
Mouse Smo Wild-type, sequence (P56726 33-793): as the sequence (P56726 33-793) above
Mouse Smo D388N, sequence (P56726 33-793 D388N): as the sequence (P56726 33-793) above, with D356N counted along it
Mouse Smo S391N, sequence (P56726 33-793 S391N): as the sequence (P56726 33-793) above, with S359N counted along it
Mouse Smo N223D, sequence (P56726 33-793 N223D): as the sequence (P56726 33-793) above, with N191D counted along it

On to `Cc1c(C(=O)Nc2ccc(N3C[C@@H](C)O[C@@H](C)C3)nc2)cccc1-c1ccc(OC(F)(F)F)cc1` [NVP-LDE225], for which the 50% inhibitory concentration (IC50) is 6 nM against Mouse Smo Wild-type; above 10000 nM against Mouse Smo D388N; 11 nM on human Smo; above 10000 nM against Mouse Smo S391N; above 10000 nM against Mouse Smo L225R; 12 nM at mouse Smo. The IC50 is 400 nM at Mouse Smo G457S and above 10000 nM against Mouse Smo N223D. In addition, the “tumor response during initial treatment” value in experiment [1] (Ptch+/−Hic1+/− allograft, oral) is listed as “tumor regression”. Further, the “number of complete regressions” value in [1] (Ptch+/−Hic+/− allograft, after 61 days of treatment, n=8, NVP-LDE225 80 mg/kg/day qd, NVP-BEZ235 40 mg/kg/day qd) came to 1. Moreover, the tumor growth entry in experiment [2] (10 mg/kg/day, Ptch+/−p53−/− allograft) is “partial growth inhibition”. For the same molecule, the “expression of Hh pathway target gene Gli1 in tumors” value with Gli1 mRNA is “completely suppressed”. For the same molecule, the “Gli1, Ptch1, Ptch2 and CyclinD1 mRNA expression in tumors” value in experiment [3] was “Pronounced inhibition”.

As for `Nc1cc(C(F)(F)F)c(-c2cc(N3CCOCC3)nc(N3CCOCC3)n2)cn1` [NVP-BKM120, reference compound], the “tumor growth inhibition in established NVP-LDE225 resistant tumors” value in experiment [2] (treatment of established NVP-LDE225 resistant tumors, data not shown) is listed as “modest but not statistically significant tumor growth inhibition”.

HhAntag: the “growth of resistant tumor cells upon exposure” value in the experiment with resistant tumor cells was “largely unaffected”.
